# High-throughput results deposited in PubChem by Johns Hopkins Ion Channel Center.
# Only some compounds are listed: those with a hit (about 3.5% of all), similar ones and a draw of the others.
# MrgX1 ag = activates human MrgX1 receptor signaling; Q96LB2; MrgX1-HEK293 cells, Fluo-4 calcium fluorescence, agonist mode; active compounds read high; B-score at 10 µM; actives 0.44% (n = 310,000); AID 588627;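 active = calcium response B-score plate-corrected fluorescence ratio at least 3 library SD, with starting fluorescence B-score inside 5 SD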
#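 Assay system: MrgX1-expressing HEK293 cells / Amount: fifteen thousand cells per well / Doses: test compound in the initial addition of three / Timing: cells plated overnight, dye loaded 0.5 h 37 °C, 0.5 h room temperature / Technique: kinetic calcium dye fluorescence, Fluo-4 NW / Control set: positive and negative controls per plate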
# RGS4 inh = human RGS4 inhibition | P49798 | B-score at 10 µM | AID 463165 | HEK293 M3R/RGS4 inducible, Fluo-4 calcium flux; active compounds read high; triggered by carbachol at its EC20 | actives 0.45% (n = 310,000);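 active = B-score, a plate-corrected calcium signal, over three deviations above library mean, with baseline fluorescence within five deviations of library mean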;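 note: RGS4 expression induced by doxycycline in cells with stable M3 receptor; B-score is computed from the integrated fluorescence ratio over baseline after carbachol; higher B-score means a larger calcium signal and so more RGS4 inhibition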
# Target sequence (P49798 whole entry, looked up): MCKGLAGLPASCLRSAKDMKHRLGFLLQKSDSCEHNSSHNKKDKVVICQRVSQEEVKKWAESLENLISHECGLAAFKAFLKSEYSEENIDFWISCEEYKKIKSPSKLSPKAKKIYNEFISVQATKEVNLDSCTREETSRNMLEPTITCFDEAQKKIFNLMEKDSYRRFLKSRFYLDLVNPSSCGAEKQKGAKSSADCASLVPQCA
# MrgX1 antag = human MrgX1 receptor antagonism, primary screen; AID 588676; actives 1.3% (n = 310,000); MRGX1-HEK293 calcium flux, Fluo-4, BAM8-22 antagonism; active compounds read low; Q96LB2; B-score at 10 µM;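 active = calcium-response B-score plate-corrected more than 3 library SD below zero, starting fluorescence within 5 deviations, no agonist response on first addition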;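 note: peak minus trough fluorescence over baseline after final BAM8-22 challenge near maximal dose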
# RGS4 pot = potentiators or activators of RGS4; actives 0.92% (n = 310,000); AID 463111; HEK293 M3R/inducible RGS4, carbachol calcium flux Fluo4; active compounds read low; B-score at 10 µM;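 active = B-score of the integrated calcium signal more than 4 SD below the library mean, with starting fluorescence not abnormally high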;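 note: negative B-score means reduced calcium response which marks RGS4 activation or potentiation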
#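 System: HEK293 FlpIn-TREx cells, stable M3R, doxycycline-inducible RGS4. Timing: overnight RGS4 induction, 30 min dye load 37 °C, 20 min compound RT. Also added: carbachol, ECmax concentration. Measured by: Fluo4 fluorescence kinetic imaging of calcium. Evaluation: integrated calcium ratio converted to B score.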
# MrgX1 allo act = allosterically activates human MrgX1 receptor signaling. Q96LB2. MrgX1-HEK293, Fluo-4 calcium flux, FDSS; active compounds read high. B-score at 10 µM. actives 0.63% (n = 310,000);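 active = plate-corrected calcium response at least 3 library SD above typical, normal starting fluorescence, not activating the receptor alone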;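 note: compound read alongside a low EC10 to EC30 dose of BAM8-22 agonist; peak minus trough fluorescence over baseline measured at the second addition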
# RGS4 inh valid = RGS4 inhibitor validation. calcium response, % at 10 µM. AID 492999. actives 65% (n = 1,700). shares compounds with RGS4 inh. HEK293 M3R/RGS4, carbachol calcium Fluo-4 fluorescence; carbachol added at its EC20; 0 = buffer wells, 100 = carbachol control;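 active = duplicate-averaged calcium response above the buffer-only control mean plus 5 SD of those controls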;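 note: integrated fluorescence ratio F max minus min over baseline F0; higher response in RGS4-induced cells means RGS4 inhibition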
# M3R Ca ctr = counter-screen for RGS4 inhibitors: effect in non-induced cells | shares compounds with RGS4 inh | actives 20% (n = 1,900) | activity (percent), % at 10 µM | HEK293 M3R non-induced, carbachol calcium Fluo-4; submaximal (EC20) carbachol stimulus; buffer wells 0%, carbachol control wells 100%; call rule not given here;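 note: RGS4 induction absent so cells express M3R without RGS4; higher means more calcium signal and flags a non-specific hit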
# M3R basal Ca ctr = signal in non-induced cells without carbachol, RGS4 inhibitor counter-screen. HEK293 M3R/RGS4 non-induced, Fluo-4 calcium, no carbachol; normalised: buffer wells 0%, carbachol wells 100%. actives 22% (n = 1,900). shares compounds with RGS4 inh. calcium response (agonist-mode artifact), % at 10 µM;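 active = duplicate-averaged calcium rise in uninduced cells above buffer wells' mean plus 5 SD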
# The depositor's hits bear a star; i = inactive; . = not tested or not shown.
SMILES,MrgX1 ag,RGS4 inh,MrgX1 antag,RGS4 pot,MrgX1 allo act,RGS4 inh valid,M3R Ca ctr,M3R basal Ca ctr
O=C1C=CC(=O)N1c1ccc(O)cc1,i,14*,i,i,i,75%*,72%*,14%*
CCc1c(O)nc(SCC(=O)Nc2nc3ccccc3s2)n(C2CCCCC2)c1=O,i,5.8*,i,i,i,37%*,i,i
Nc1nc(Nc2cccc(Cl)c2)nc(NCc2ccco2)c1[N+](=O)[O-],i,17*,i,i,i,11%*,i,i
COc1cccc(NC(=O)c2ccccc2Br)c1,i,i,i,i,i,.,.,.
CCOc1ccc(CNC(=O)c2ccc(Sc3ccc(C)cc3)c(NC(C)=O)c2)cc1,i,i,i,i,i,.,.,.
COc1ccc(OC)c(S(=O)(=O)N2CCCC(C(=O)N3CCOCC3)C2)c1 (stereo not drawn),i,4.8*,i,i,i,i,i,i
COc1ccccc1-c1nnc(SCC(=O)NC2CCS(=O)(=O)C2)n1CCc1ccccc1 (stereo not drawn),i,i,i,i,i,.,.,.
COc1cc(C2NC(=O)NC(C)=C2C(=O)OC2CCCC(C)C2)ccc1O (stereo not drawn),i,i,i,i,i,.,.,.
CNC(=O)c1nnsc1S(=O)c1ccc(Cl)cc1 (stereo not drawn),.,7.3*,.,i,.,30%*,i,14%*
CC(C)On1c(SC(C)C)nc2ccccc2c1=O,i,i,i,i,i,.,.,.
CCOC(=O)[C@@H]1[C@H]2COc3ccccc3[C@@H]2N2C(=O)N(c3ccc(Cl)cc3)C(=O)[C@]12C,i,i,i,i,i,i,i,i
O=C(/C=C/c1ccc(F)cc1)Nc1ccc(S(=O)(=O)Nc2ncccn2)cc1,i,i,i,i,i,i,i,29%*
COc1ccc(NC(=O)N2CCNC(=O)C2CC(=O)Nc2ccc(F)cc2)cc1 (stereo not drawn),i,i,i,i,i,i,i,i
Cc1ccc(C)c(Oc2cc(F)nc(N)n2)c1,i,i,i,i,i,.,.,.
CC(C)c1ccc(NC(=O)C2CCN(S(=O)(=O)c3ccc4c(c3)C(C)(C)C(=O)N4C)CC2)cc1,i,i,i,i,i,.,.,.
Clc1ccc(-c2csc(N/N=C/c3cccnc3)n2)c(Cl)c1,i,i,i,i,i,.,.,.
COc1ccc(NS(=O)(=O)c2c(C)cc(C)cc2C)cc1,i,i,i,i,i,.,.,.
Oc1ccc(-c2n[nH]c(C(F)(F)F)c2-c2ccccc2)c(O)c1,i,25*,i,i,i,48%*,46%*,i
CCOP(=O)(OCC)/C(C#N)=C/c1c[nH]c2ccccc12,i,i,i,i,i,.,.,.
CCCn1c(N)c(N(CCOC)C(=O)c2cccc(Cl)c2)c(=O)[nH]c1=O,i,i,i,i,i,.,.,.
Cc1ccc2cc(C(c3nnnn3CC3CCCO3)N3CCc4ccccc4C3)c(=O)[nH]c2c1 (stereo not drawn),i,i,i,i,i,.,.,.
CC(=O)Nc1cc2c(cc1NC(=O)Cn1nc(-c3ccccc3)ccc1=O)OCCO2,i,i,i,i,i,.,.,.
NC(=O)COc1ccc(/C=N\NC(=O)c2ccc(-c3ccccc3)cc2)cc1,i,i,i,i,i,.,.,.
